These results are taken from ChEMBL document CHEMBL4177768, “Synthesis and Biological Evaluation of Derivatives of Indoline as Highly Potent Antioxidant and Anti-inflammatory Agents” (J Med Chem, 2018).

Data set [1] has as its system Mus musculus. Briefly: Acute toxicity in Balb/C mouse assessed as change in activity at 100 umol/kg, sc measured over 72 hrs. It counts as organism-based. The conditions noted are these: in vivo. The method, boiled down:
(§1)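 Male Balb/C mice, 24-28 g, groups of 3; single sc injection of compound at 100 μmoles/kg or saline (1 mL/100 g). Food and water intake, body weight and general activity monitored over 72 h against saline-injected animals.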

Data set [2] relates to Mus musculus. Briefly: Antiinflammatory activity in Balb/C mouse assessed as reduction in LPS-induced IL6 production in liver at 0.1 to 10 umol/kg, sc administered LPS 15 mins post compound treatment measured after 4 hrs by ELISA. Type of data set: functional, organism-based. For orientation: ELISA stands for enzyme-linked immunosorbent assay.
The subject of data set [3] is Mus musculus. Briefly: Acute toxicity in Balb/C mouse assessed as change in food intake at 100 umol/kg, sc measured over 72 hrs. Type of data set: organism-based. The conditions noted are these: in vivo. The gist of the method:
as §1

For data set [4], the system named is Mus musculus. Briefly: Acute toxicity in Balb/C mouse assessed as change in water intake at 100 umol/kg, sc measured over 72 hrs. Type of data set: organism-based. The conditions noted are these: in vivo. The gist of the method: as §1
Data set [5] concerns Mus musculus. Briefly: Acute toxicity in Balb/C mouse assessed as change in body weight at 100 umol/kg, sc measured over 72 hrs. It counts as organism-based. The conditions noted are these: in vivo. The method, boiled down:
as §1

In data set [6] the test system is RAW264.7. Briefly: Antiinflammatory activity in mouse RAW264.7 cells assessed as reduction in LPS-induced IL-6 production at 100 pM incubated for 2 hrs prior to LPS challenge measured after 24 hrs by ELISA. Type of data set: functional. More on the design: scale not given: the % may be the effect or the level left. The method, boiled down:
(§2)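 RAW 264.7 macrophages were plated at 1×10^5 per well, grown overnight and washed with PBS. Compounds in water (final 1 pM-100 nM, medium with 2% FCS) were added 2 h at 37 °C before E. coli 0111:B4 LPS, 2.5 µg/mL. TNF-α was sampled at 8 h; IL-6 and nitrite (Griess) at 24 h. ELISA was used for cytokines. Values are % of the LPS + medium value in each experiment. Budesonide was the reference. 2-3 experiments, 6 wells per concentration.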

Data set [7] has as its system RAW264.7. Briefly: Antiinflammatory activity in mouse RAW264.7 cells assessed as reduction in LPS-induced nitric oxide production at 100 pM incubated for 2 hrs prior to LPS challenge measured after 24 hrs by Griess assay. More on the design: scale not given: the % may be the effect or the level left. It counts as functional. The gist of the method: as §2
On the technique in general: Nitrite, measured by Griess reagent, commonly stands in for NO production.

Data set [8] concerns RAW264.7. Briefly: Cytoprotective activity against H2O2-induced oxidative stress in mouse RAW264.7 cells assessed as decrease in LDH release at 1 pM incubated for 2 hrs prior to H2O2 addition by colorimetric assay relative to control. Type of data set: functional. On the set-up: scale not given: the % may be the effect or the level left. The method, boiled down:
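RAW 264.7 cells were seeded and pretreated with compound before H2O2 100 µM, in serum-free medium. Collected medium was centrifuged and incubated with reaction mix 30 min at room temperature. LDH was measured as NADH formation by colorimetric read at 490 nm. n = 8-10 replicates per concentration.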
For orientation: LDH leaks from cells whose membrane has failed.

The subject of data set [9] is RAW264.7. Briefly: Cytoprotective activity against H2O2-induced oxidative stress in mouse RAW264.7 cells assessed as cell viability at 1 pM incubated for 2 hrs prior to H2O2 addition measured after 24 hrs by MTT assay (reference value: 68 to 72.8%). The conditions noted are these: read-out: Activity. Type of data set: functional.
For data set [10], the system named is Mus musculus. Briefly: Antiinflammatory activity in Balb/C mouse assessed as reduction in LPS-induced TNF-alpha production in plasma at 0.1 umol/kg, sc administered LPS 15 mins post compound treatment measured after 4 hrs by ELISA. Type of data set: functional, organism-based. The gist of the method: (§3)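 Male Balb/C mice, 7-8 weeks old, given compound sc (0.1, 1 or 10 µmoles/kg) or saline. LPS 10 mg/kg was given ip 15 min later, and mice were killed 4 h after that. Spleens were homogenized in PBS with protease inhibitor and centrifuged at 14,000 g, 4 °C. Cytokines in plasma and tissue supernatants were measured by ELISA, with protein by BCA. Dexamethasone 5.6 µmoles/kg was the reference. n = 8-10 mice per treatment.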

Data set [11] concerns Mus musculus. Briefly: Antiinflammatory activity in Balb/C mouse assessed as reduction in LPS-induced IL6 production in plasma at 0.1 umol/kg, sc administered LPS 15 mins post compound treatment measured after 4 hrs by ELISA. It counts as functional, organism-based. The method, boiled down: as §3
The subject of data set [12] is Mus musculus. Briefly: Antiinflammatory activity in Balb/C mouse assessed as reduction in LPS-induced TNF-alpha production in spleen at 0.1 umol/kg, sc administered LPS 15 mins post compound treatment measured after 4 hrs by ELISA. Type of data set: functional, organism-based. The gist of the method:
as §3

Data set [13] concerns Mus musculus. Briefly: Antiinflammatory activity in Balb/C mouse assessed as reduction in LPS-induced IL6 production in spleen at 0.1 umol/kg, sc administered LPS 15 mins post compound treatment measured after 4 hrs by ELISA. It counts as functional, organism-based. The gist of the method: as §3
Data set [14] relates to Mus musculus. Briefly: Antiinflammatory activity in Balb/C mouse assessed as reduction in LPS-induced IL6 production in brain at 0.1 umol/kg, sc administered LPS 15 mins post compound treatment measured after 4 hrs by ELISA. Type of data set: functional, organism-based.
In data set [15] the test system is RAW264.7. Briefly: Antiinflammatory activity in mouse RAW264.7 cells assessed as reduction in LPS-induced nitric oxide production at 10 pM incubated for 2 hrs prior to LPS challenge measured after 24 hrs by Griess assay. It counts as functional. More on the design: scale not given: the % may be the effect or the level left. The method, boiled down: as §2
Data set [16] concerns RAW264.7. Briefly: Antiinflammatory activity in mouse RAW264.7 cells assessed as reduction in LPS-induced IL-6 production at 10 pM incubated for 2 hrs prior to LPS challenge measured after 24 hrs by ELISA. It counts as functional. More on the design: scale not given: the % may be the effect or the level left. The gist of the method:
as §2

The subject of data set [17] is RAW264.7. Briefly: Antiinflammatory activity in mouse RAW264.7 cells assessed as reduction in LPS-induced TNF-alpha production at 10 pM incubated for 2 hrs prior to LPS challenge measured after 8 hrs by ELISA. More on the design: scale not given: the % may be the effect or the level left. It counts as functional. The gist of the method: as §2
Data set [18] concerns RAW264.7. Briefly: Cytoprotective activity against H2O2-induced oxidative stress in mouse RAW264.7 cells assessed as decrease in LDH release at 1 pM incubated for 2 hrs prior to H2O2 addition by colorimetric assay relative to control. On the set-up: scale not given: the % may be the effect or the level left.
Data set [19] deals with RAW264.7. Briefly: Cytoprotective activity against H2O2-induced oxidative stress in mouse RAW264.7 cells assessed as decrease in caspase-3 activity at 1 pM incubated for 4 hrs prior to H2O2 addition measured after 90 mins by caspase-GloR reagent-based luminescence assay relative to control. It counts as functional. The method, boiled down:
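RAW 264.7 macrophages were pretreated with compound (1 pM or 1 nM) 4 h before H2O2 100 µM. Medium was replaced with fresh DMEM after 90 min and plates were incubated overnight. Caspase-Glo 3/7 reagent was added and luminescence read after 30 min at room temperature. Mean ± SD, 4-6 replicates.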

Data set [20] has as its system RAW264.7. Briefly: Antiinflammatory activity in mouse RAW264.7 cells assessed as reduction in LPS-induced TNF-alpha production at 1 nM incubated for 2 hrs prior to LPS challenge measured after 8 hrs by ELISA. It counts as functional. The method, boiled down: as §2
Data set [21] deals with RAW264.7. Briefly: Antiinflammatory activity in mouse RAW264.7 cells assessed as reduction in LPS-induced nitric oxide production at 1 pM to 100 nM incubated for 2 hrs prior to LPS challenge measured after 24 hrs by Griess assay. It counts as functional, cell-based. The method, boiled down:
as §2

Data set [22] has as its system RAW264.7. Briefly: Antiinflammatory activity in mouse RAW264.7 cells assessed as reduction in LPS-induced TNF-alpha production at 1 pM to 100 nM incubated for 2 hrs prior to LPS challenge measured after 8 hrs by ELISA. Type of data set: functional, cell-based. The method, boiled down:
as §2

In data set [23] the test system is RAW264.7. Briefly: Antiinflammatory activity in mouse RAW264.7 cells assessed as reduction in LPS-induced IL-6 production at 1 nM incubated for 2 hrs prior to LPS challenge measured after 24 hrs by ELISA. Type of data set: functional. The gist of the method:
as §2

Data set [24] deals with RAW264.7. Briefly: Antiinflammatory activity in mouse RAW264.7 cells assessed as reduction in LPS-induced TNF-alpha production at 100 pM incubated for 2 hrs prior to LPS challenge measured after 8 hrs by ELISA. It counts as functional. The gist of the method:
as §2

For data set [25], the system named is RAW264.7. Briefly: Antiinflammatory activity in mouse RAW264.7 cells assessed as reduction in LPS-induced nitric oxide production at 1 nM incubated for 2 hrs prior to LPS challenge measured after 24 hrs by Griess assay. It counts as functional. The gist of the method: as §2
The test system of data set [26] is RAW264.7. Briefly: Cytoprotective activity against H2O2-induced oxidative stress in mouse RAW264.7 cells assessed as cell viability at 1 nM incubated for 2 hrs prior to H2O2 addition measured after 24 hrs by MTT assay (reference value: 68 to 72.8%). It counts as functional. The conditions noted are these: read-out: Activity.

Calls of active or inactive are those of the source. The rule behind the calls is not given here.

With `CC(C)NC(=O)CCN1CCc2ccccc21.Cl`, the Activity result in the data set on Mus musculus [1] was “Non-Toxic”; in the data set on Mus musculus [3] it was “Non-Toxic”; in the data set with Mus musculus [4], “Non-Toxic”; in the data set with Mus musculus [5] it was “Non-Toxic”; in the data set on RAW264.7 [6] it was 50%; in the data set with RAW264.7 [7], 50%. Besides, the Activity with RAW264.7 [8] stood at 16%; with RAW264.7 [15] it was 50%; in the data set on RAW264.7 [16], 50%; in the data set with RAW264.7 [17], 50%; in the data set on RAW264.7 [18], 16%. In addition, in the data set on Mus musculus [2], the result was inactive. In addition, the viability at 1 pM in the data set on RAW264.7 [9] worked out at 93.7%. For the same compound, the result in the data set on Mus musculus [10], in the data set with Mus musculus [11], in the data set with Mus musculus [12], in the data set with Mus musculus [13] and in the data set on Mus musculus [14] was Active.

Take `Cl.NCCCN1CCc2ccccc21`: the outcome with RAW264.7 [19] was inactive. In addition, the outcome with RAW264.7 [20], with RAW264.7 [21], with RAW264.7 [22], in the data set on RAW264.7 [23], in the data set with RAW264.7 [24] and with RAW264.7 [25] was Active. For the same compound, the outcome with RAW264.7 [6] and with RAW264.7 [7] was Active. Also, the Activity with RAW264.7 [8] and in the data set on RAW264.7 [18] was 16% throughout. Besides, in the data set with RAW264.7 [26], the viability at 0.001 µM came out at 91.9%.
